The text below walks through data of ChEMBL document CHEMBL4513216, “Probing the Open Global Health Chemical Diversity Library for Multistage-Active Starting Points for Next-Generation Antimalarials” (ACS Infect Dis, 2020).

The structures appear in SMILES notation.

The data set is described as follows: Toxicity liver stage against HepG2, at 10uM. In kind it is cell-based. Set-up: test concentration 10 uM, cell line HepG2-A16-CD81EGFP. The following applies: human, HepG2-A16-CD81EGFP cells; read-out: INHIBITION
The gist of the method: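 Uninfected HepG2-A16-CD81EGFP cells, 3 × 10^3 per well, 1536-well, plated on prespotted compound at 10 μM final, parasite-free screening media added to match infected plates; puromycin 10 μM positive, DMSO 0.5% negative; run in parallel with 48 h PbLuc assay at 37 °C, 5% CO2; viability by CellTiter-Glo luminescence, normalized to controls.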
As for `CC(=O)Nc1nc(SCc2ccc3c(c2)OCO3)ns1`, the cytotoxicity at 10 µM is -8.98%.

As for `CC1CCCN(CCCNC(=O)c2ccc(N(C)S(C)(=O)=O)cc2Cl)C1` (stereo unspecified), the cytotoxicity at 10 µM was -2.28%.

As to `CNC(=O)c1nnn(-c2ccccc2F)c1-c1ccccn1`, the cytotoxicity at 10 µM was -4.21%.

Consider `Cc1ccsc1-c1nc(CN(C)Cc2cc[nH]n2)c(C)o1`, for which the cytotoxicity at 10 µM was determined as 10.3%.

With `CS(=O)(=O)NCC1CCCN(C(=O)c2ccc3c(c2)CCCC3)C1` (stereo unspecified), the cytotoxicity at 10 µM is -3.54%.

For the compound `Cc1nnc2n1CCN(C(=O)c1ccc(Cn3cccc3)cc1)C2`, the cytotoxicity at 10 µM is -2.4%.

Turning to `Cc1ccc(CN2CCC3(CCCN3S(C)(=O)=O)CC2)s1`, the cytotoxicity at 10 µM is -113%.

As to `CCc1ccc(CN2C[C@H](OC)[C@H]3COC[C@H]32)o1`, the cytotoxicity at 10 µM turned out to be 5.22%.

In the case of `CN(C(=O)C1CCC1)C1CCN(c2ccccc2Cl)C1=O` (stereo unspecified), the cytotoxicity at 10 µM was -0.949%.

Take `CCN1CCN(C[C@H]2CC[C@@H](Cc3ccc4c(c3)OCO4)O2)CC1`: the cytotoxicity at 10 µM is -5.97%.

`O=C(NCc1cc[nH]n1)NCC(O)c1ccc(F)cc1` (stereo unspecified): the cytotoxicity at 10 µM was -12%.

As to `CCCS(=O)(=O)N1Cc2nccn2CC(Cn2cccn2)C1` (stereo unspecified), the cytotoxicity at 10 µM was -120%.

For the compound `Cc1noc(C2CCCN(C(=O)c3ccc(F)cc3F)C2)n1` (stereo unspecified), the cytotoxicity at 10 µM was found to be 2.01%.

For `CCCc1nc(CNC2(c3nccs3)CCCC2)cs1`, the cytotoxicity at 10 µM came out at 2.63%.

With `CCCS(=O)(=O)N(C)C(=O)CCc1ccccc1`, the cytotoxicity at 10 µM came out at 4.83%.

Turning to `CCc1nc(CC(=O)N2CCC(C(=O)N(CC)CC)CC2)cs1`, the cytotoxicity at 10 µM was -1.42%.

Consider `CS(=O)(=O)N1CCc2sc(C(=O)NCCc3ccccn3)cc21`, for which the cytotoxicity at 10 µM is -0.464%.

Consider `CCCc1n[nH]c(C2CN(C(=O)CCCn3ccnc3C)CCO2)n1` (stereo unspecified), for which the cytotoxicity at 10 µM is 6.03%.

With `Cn1c(C2CC2)nc2c1CCN(Cc1nc3ccccc3s1)C2`, the cytotoxicity at 10 µM was -4.69%.

Consider `CC1CN(CC(=O)NCCc2ccccc2)CCN1c1nccs1` (stereo unspecified), for which the cytotoxicity at 10 µM is -2.79%.

`Cc1ccc(C(=O)Oc2cc(=O)n3cccc(C)c3n2)cc1`: the cytotoxicity at 10 µM stood at 5.62%.

For `Cc1nc(C)c2c(n1)CCN(C(=O)CN(C)C)CC2`, the cytotoxicity at 10 µM was -4.51%.

Take `CCc1nc(NCCCn2cccn2)c2c(n1)c(C)nn2C`: the cytotoxicity at 10 µM was determined as 6.41%.

As for `Cc1nn(C)c(C)c1C(=O)NCc1ccnc(OCC(F)(F)F)c1`, the cytotoxicity at 10 µM is -10.7%.

For `CC(C)n1ccc(C(=O)NCC(O)c2c(Cl)cccc2Cl)n1` (stereo unspecified), the cytotoxicity at 10 µM was determined as 1.81%.

`O=C(NCC1CCOC1)N1CCN(Cc2ccc3c(c2)CCO3)CC1` (stereo unspecified): the cytotoxicity at 10 µM is -4.2%.

In the case of `CCCN(CC(=O)NC)C(=O)c1ccc(-c2ccsc2)nc1C`, the cytotoxicity at 10 µM was -14.3%.

For the compound `CN(CC(F)(F)F)C(=O)CNC(=O)N1CCCC(C(F)(F)F)C1` (stereo unspecified), the cytotoxicity at 10 µM was 0.601%.

With `COc1c(CNCc2ccnc(N3CCCCC3)c2)c(C)nn1C`, the cytotoxicity at 10 µM came to 10.1%.

Take `O=C(O)C1CCCCN1C(=O)c1cccc(C(F)(F)F)c1` (stereo unspecified): the cytotoxicity at 10 µM was -5.95%.

As for `O=C(Nc1cnccn1)[C@@H]1CCO[C@@H]2CCN(Cc3ccsc3)C[C@@H]21`, the cytotoxicity at 10 µM was -77.1%.

`COCCO[C@@H]1C[C@H]2CN(C(=O)c3cnccn3)CCN2C1`: the cytotoxicity at 10 µM is -8.58%.

Consider `COCC1c2c(cnn2C)CCN1C(=O)c1ccc2c(c1)OCO2` (stereo unspecified), for which the cytotoxicity at 10 µM amounted to 3.74%.

With `CSc1ccc(NCC(=O)NCC2CC2)cc1F`, the cytotoxicity at 10 µM stood at 0.936%.

As to `COCCC(=O)N1CCC2(CC1)CN(C(C)=O)Cc1ccccc1O2`, the cytotoxicity at 10 µM was found to be 0.245%.

For `Cc1ccc(C(=O)N2C[C@@H]3CCN(c4cccnc4)C[C@@H]3C2)cn1`, the cytotoxicity at 10 µM is -75.9%.

Turning to `O=C(NCCc1nncn1C1CC1)C1SCCc2sccc21` (stereo unspecified), the cytotoxicity at 10 µM is -1.6%.

Turning to `CNc1ncc(CN(C)c2nc(C)c3ccc(S(C)(=O)=O)cc3n2)cn1`, the cytotoxicity at 10 µM is -3.66%.

With `Cc1ccccc1NC(=O)NCC(C)(O)c1cccs1` (stereo unspecified), the cytotoxicity at 10 µM worked out at 8.5%.

On to `Cc1nn(C)c(C)c1CN(Cc1cccn1-c1ncccn1)C(C)C`, for which the cytotoxicity at 10 µM was -0.316%.

As for `CCn1c(-c2ccccc2)nn(CC(=O)NCCc2c[nH]cn2)c1=O`, the cytotoxicity at 10 µM is -2.99%.

As for `COc1c[nH]c(C(=O)N2CCN(c3ccc(Cl)cc3)CC2)cc1=O`, the cytotoxicity at 10 µM was 4.42%.

As to `Cc1cnc(CNc2ncc(C)c(-c3cnn(C)c3)n2)cn1`, the cytotoxicity at 10 µM is 7.86%.

Regarding `CN(C)c1cccc(CNC(=O)Nc2ccc3[nH]nnc3c2)n1`, the cytotoxicity at 10 µM was determined as 3.15%.

Consider `COCC(=O)N1CCC2(CCCN(Cc3cc(OC)ccc3F)C2)C1` (stereo unspecified), for which the cytotoxicity at 10 µM is -1.62%.

Regarding `O=S(=O)(c1cccs1)N1CC[C@@H](O)[C@@H]1Cc1ccncc1`, the cytotoxicity at 10 µM is -72.8%.

For the compound `COc1cccc(CNC(=O)c2cccnc2N)c1`, the cytotoxicity at 10 µM is 20.1%.

On to `COCc1cc(CNC(=O)c2c(C)c(C)cc(C)c2C)n[nH]1`, for which the cytotoxicity at 10 µM is -6.65%.

Regarding `Cc1ccc(C)c(NC(=O)c2coc(C)n2)c1`, the cytotoxicity at 10 µM was -5.97%.

On to `COc1ccc(CNC(=O)NCc2ccc(C(N)=O)cc2)cn1`, for which the cytotoxicity at 10 µM was -2.94%.

For `CC(=O)N1CCO[C@@H]2CN(Cc3cccc(Cl)c3)C[C@@H]2C1`, the cytotoxicity at 10 µM is -104%.

As for `CCS(=O)(=O)N1CCN(C)c2ncccc2C1`, the cytotoxicity at 10 µM turned out to be 2.88%.

Turning to `CSc1ccsc1C(=O)N1CCN(CC(C)(C)O)CC1`, the cytotoxicity at 10 µM is -3.22%.

`Cc1n[nH]c(C)c1CCc1ccc(S(C)(=O)=O)cc1`: the cytotoxicity at 10 µM was 6.29%.

For the compound `CS(=O)(=O)Nc1ccc([C@H]2OCC(=O)N[C@@H]2CO)cc1`, the cytotoxicity at 10 µM was -5.4%.

Consider `Cc1ccc(C(=O)NCC(C)CN2CCCC2=O)c(=O)[nH]1` (stereo unspecified), for which the cytotoxicity at 10 µM was -8.57%.

`CN(c1ncc(S(N)(=O)=O)s1)C1CCC1`: the cytotoxicity at 10 µM amounted to 4.13%.

`CCC1CN(C(=O)c2ccc(=O)[nH]c2)CCC(=O)N1Cc1ccccc1` (stereo unspecified): the cytotoxicity at 10 µM is -17.6%.

For the compound `CCC(O)CN1CCN(C(=O)c2cccc3[nH]ncc23)CC1` (stereo unspecified), the cytotoxicity at 10 µM was -11.2%.

On to `C[C@@H]1CN(Cc2c[nH]c(CC3CCCC3)n2)CC[C@]1(C)O`, for which the cytotoxicity at 10 µM was 3.69%.

On to `CCNC(=O)N1CCC(Nc2nccc(NCC)n2)CC1`, for which the cytotoxicity at 10 µM was -3.6%.

`Cc1cnc(NCc2cnn(C)c2)nc1-c1cnn(C)c1`: the cytotoxicity at 10 µM was 52.1%.

Regarding `COc1c(CNCc2ccc(N(C)C)nc2)c(C(C)C)nn1C`, the cytotoxicity at 10 µM was -9.75%.

For `CCc1nnc(CN(CC)C(=O)C2CC(=O)N(Cc3cccnc3)C2)o1` (stereo unspecified), the cytotoxicity at 10 µM amounted to 2.3%.

In the case of `CCOCC1CC2(CCN(Cc3ccccn3)CC2)CO1` (stereo unspecified), the cytotoxicity at 10 µM is -0.671%.

`COCCN1CCCn2c(nc(CNC(=O)COC)cc2=O)C1`: the cytotoxicity at 10 µM was -106%.

Regarding `CCn1nccc1C(=O)N1CCCCC1CCc1ccc(O)cc1` (stereo unspecified), the cytotoxicity at 10 µM was determined as 2.62%.

In the case of `CC(=O)N1C[C@H]2CC[C@@H](C1)N(Cc1ccc(Cn3cccn3)cc1)C2`, the cytotoxicity at 10 µM was 0.0531%.

For the compound `CCc1nc(C2CCCN2C(=O)c2ccc(N(C)C)nn2)no1` (stereo unspecified), the cytotoxicity at 10 µM is -11.4%.

Turning to `CN(CC1CCC1)C(=O)c1ccc(-c2nc(C3CC3)n[nH]2)cc1`, the cytotoxicity at 10 µM is -3.26%.

As for `COc1ccnc(N2CCN(CC(=O)N3CCOC(C)C3)CC2)n1` (stereo unspecified), the cytotoxicity at 10 µM was -5.4%.

In the case of `CCc1noc(CN(CCc2ccccc2)C2CCN(C)CC2)n1`, the cytotoxicity at 10 µM stood at 0.15%.

Regarding `CN(Cc1ccccc1F)C(=O)c1ccoc1`, the cytotoxicity at 10 µM amounted to 11.3%.

Regarding `CNS(=O)(=O)Cc1ccccc1CNc1ccc(C#N)cn1`, the cytotoxicity at 10 µM was -6.45%.

`CC(C)c1nnc2n1CCN(C(=O)c1ccnc(N(C)C)c1)C2`: the cytotoxicity at 10 µM was found to be 3.06%.

`Cc1cccc(NC(=O)[C@@H]2CCCN2Cc2cnc3ccccn23)n1`: the cytotoxicity at 10 µM was -7.22%.

Turning to `CCN(Cc1nc(-c2ccco2)no1)Cc1cccc2c1OCO2`, the cytotoxicity at 10 µM came out at 8.33%.

With `Cc1ccc(N2CC[C@H]3O[C@@H](C(=O)N4CCCCO4)CC[C@H]32)nn1`, the cytotoxicity at 10 µM came out at 5.37%.

Take `Cc1nc(=O)c2ccccc2n1C1=CCN(CC(=O)N2CCCC2)CC1`: the cytotoxicity at 10 µM is -7.45%.

For `CC(C)C1CN(C(=O)c2cn3ccccc3n2)CCCN1CC1CC1` (stereo unspecified), the cytotoxicity at 10 µM is -13.6%.

Turning to `COCCN(Cc1sccc1C)C(=O)C1CCCN(C(N)=O)C1` (stereo unspecified), the cytotoxicity at 10 µM was -4.7%.

Take `CC(NC(=O)OC(C)(C)C)c1nnc(S(=O)(=O)Cc2ccc(Cl)cc2)o1` (stereo unspecified): the cytotoxicity at 10 µM is -8.92%.

For `O=C(C1CCCN(Cc2cccnc2)C1)N1CCc2sccc2C1` (stereo unspecified), the cytotoxicity at 10 µM was found to be 7.99%.

`CCn1nc(C)c(CCNC(=O)C2CCCN(CC(N)=O)C2)c1C` (stereo unspecified): the cytotoxicity at 10 µM was -11.8%.

Take `CCNc1cc2c(nn1)CCN(C(=O)c1ccc(CNC(C)=O)o1)C2`: the cytotoxicity at 10 µM was -10.8%.

For the compound `Cc1cc2nc(CO[C@H]3CN(C4CCCCC4)C[C@H]3F)[nH]c2cc1C`, the cytotoxicity at 10 µM was -17.5%.

`CCn1cnnc1C1CCN(C(=O)COc2ccccc2OC)CC1`: the cytotoxicity at 10 µM was -4.41%.

On to `COc1ccc(OC)c(CN2CCC(c3cc(O)nc(C)n3)C2)c1` (stereo unspecified), for which the cytotoxicity at 10 µM is -15%.

In the case of `CS(=O)(=O)N1CCN(C(=O)c2cnn3c2OCCC3)CC1`, the cytotoxicity at 10 µM was -3.45%.

Take `CCC(CC)CNC(=O)N(C)C(C)c1ccccn1` (stereo unspecified): the cytotoxicity at 10 µM was -6.2%.

Regarding `Cc1ccccc1C1(O)CCN(C(=O)CCc2cn3ccccc3n2)C1` (stereo unspecified), the cytotoxicity at 10 µM is -3.18%.

For the compound `CC(CS(C)(=O)=O)N(C(=O)Nc1cc(F)ccc1Cl)C1CC1` (stereo unspecified), the cytotoxicity at 10 µM was -4.15%.

Turning to `Cc1csc(CN(CC2CCCO2)C(=O)c2occc2C)n1` (stereo unspecified), the cytotoxicity at 10 µM stood at 0.489%.

Consider `COc1cc(N2CCC3(C2)CN(c2cccnc2)C(=O)CN3C)ncn1` (stereo unspecified), for which the cytotoxicity at 10 µM was -107%.

Take `Cc1ccc(C(=O)N2Cc3c(CN4CCCCC4)nn(C)c3C2)o1`: the cytotoxicity at 10 µM is -1.94%.

Consider `Nc1cc(-c2cccs2)nn(CC(=O)NCC2CCCCC2)c1=O`, for which the cytotoxicity at 10 µM is -3.09%.
